Each block holds one molecule with its values, some of them ahead of it. The source made the active and inactive calls. No cut-off for these calls is given here.
Key:
[1] = target: GABA-A receptor; anion channel; assay: Displacement of [3H]-muscimol from rat brain cortex GABAA receptor assessed as inhibition constant incubated for 1 hr by top-counter microplate scintillation counter method; assay type: cell membranes, Membrane
Homo sapiens = organism: Homo sapiens; assay: Binding affinity to GABA receptor (unknown origin) assessed as equilibrium binding constant by schild plot analysis; settings: filed as antagonist
[2] = target: T1, Gamma-aminobutyric acid receptor subunit alpha-5/beta-2/gamma-2 (Homo sapiens, UniProt P18507+P31644+P47870); assay: Antagonist activity at human alpha5beta2gamma2 GABAA receptor expressed in HEK293 cells by FMP assay; assay type: cell-based
T1 sequence (P47870 whole entry): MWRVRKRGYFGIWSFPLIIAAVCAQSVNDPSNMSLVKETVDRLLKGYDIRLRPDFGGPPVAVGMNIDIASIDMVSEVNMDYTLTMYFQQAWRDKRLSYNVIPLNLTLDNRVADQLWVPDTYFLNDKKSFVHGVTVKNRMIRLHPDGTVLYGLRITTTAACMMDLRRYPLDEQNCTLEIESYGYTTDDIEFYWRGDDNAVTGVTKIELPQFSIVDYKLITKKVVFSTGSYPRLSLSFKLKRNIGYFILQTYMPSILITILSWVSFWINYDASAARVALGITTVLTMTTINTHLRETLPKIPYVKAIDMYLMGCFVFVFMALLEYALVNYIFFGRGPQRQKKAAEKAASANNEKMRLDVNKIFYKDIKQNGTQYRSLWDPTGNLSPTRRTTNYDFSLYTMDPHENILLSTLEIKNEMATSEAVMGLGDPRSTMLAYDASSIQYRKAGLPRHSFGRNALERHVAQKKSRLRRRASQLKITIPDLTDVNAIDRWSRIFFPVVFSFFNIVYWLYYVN
T1 sequence (P18507 whole entry): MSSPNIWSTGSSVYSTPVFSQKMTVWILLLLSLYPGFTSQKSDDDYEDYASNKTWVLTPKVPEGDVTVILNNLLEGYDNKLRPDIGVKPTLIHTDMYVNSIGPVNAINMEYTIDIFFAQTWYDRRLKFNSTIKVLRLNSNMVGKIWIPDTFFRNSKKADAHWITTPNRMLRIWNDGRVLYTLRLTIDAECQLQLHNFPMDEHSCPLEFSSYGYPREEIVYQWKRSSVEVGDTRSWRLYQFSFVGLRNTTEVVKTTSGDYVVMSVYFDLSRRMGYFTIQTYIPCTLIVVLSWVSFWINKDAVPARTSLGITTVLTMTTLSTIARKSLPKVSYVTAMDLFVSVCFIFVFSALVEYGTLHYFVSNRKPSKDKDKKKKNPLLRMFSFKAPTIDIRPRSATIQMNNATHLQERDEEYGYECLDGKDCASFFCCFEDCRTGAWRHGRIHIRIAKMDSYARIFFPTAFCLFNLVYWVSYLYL
T1 sequence (P31644 whole entry): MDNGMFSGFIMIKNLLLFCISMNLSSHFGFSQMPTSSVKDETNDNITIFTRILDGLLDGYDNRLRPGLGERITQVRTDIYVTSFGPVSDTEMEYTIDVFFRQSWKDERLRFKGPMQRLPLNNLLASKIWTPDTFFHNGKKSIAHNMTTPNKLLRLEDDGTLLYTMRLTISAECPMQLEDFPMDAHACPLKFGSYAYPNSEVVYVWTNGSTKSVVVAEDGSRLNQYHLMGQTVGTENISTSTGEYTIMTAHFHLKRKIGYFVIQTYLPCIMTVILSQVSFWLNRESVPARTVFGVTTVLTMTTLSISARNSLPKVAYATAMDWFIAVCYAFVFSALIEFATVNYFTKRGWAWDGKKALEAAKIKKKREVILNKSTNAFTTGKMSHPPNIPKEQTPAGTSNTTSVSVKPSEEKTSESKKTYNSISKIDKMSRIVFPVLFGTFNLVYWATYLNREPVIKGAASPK
Method in brief: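 Human αβγ2 receptors in HEK293 cells: α1β2γ2 stably expressed, other αβγ2 subtypes transiently transfected into HEK293 Flp-In background cells (α:β:γ 1:1:2). FLIPR membrane potential assay with ΔRFU baseline to peak/plateau and GABA EC80 as agonist. IC50 from a four-parameter fit, at least three independent experiments.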

[3] = Receptor occupancy at human GABA receptor
[4] = system: CD4-positive T cell (mouse); assay: Induction of cell proliferation of mouse CD4+ve Th cells at 50 uM measured after 48 hrs in presence of alprazolam by flow cytometry analysis relative to control
CD4+ve Th = assay: Induction of cell proliferation of human CD4+ve Th cells at 50 uM measured after 96 hrs in presence of alprazolam by flow cytometry analysis relative to control; assay type: functional
Method in brief: (§1)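 Human PBMC from leukocyte cones were CFSE-stained (5 μM) and held at high density overnight. They were then stimulated with soluble anti-CD3 OKT3 (100 pg/mL) plus alprazolam 33 μM, with test compound at 50 μM, for 96 h. CD4+/CD8+ proliferation was measured by CFSE dilution on flow cytometry, at least six independent experiments.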

[5] = Induction of cell proliferation of human CD8-positive T cells at 50 uM measured after 96 hrs in presence of alprazolam by flow cytometry analysis relative to control; assay type: functional; method in brief: as §1
[6] = Apparent permeability of compound across apical to basolateral side in MDCK cells; assay type: ADME, cell-based, Canis lupus familiaris; settings: dog
Method in brief: (§2)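 MDR1-transfected MDCK monolayers, 0.5 μM test compound added apically or basally. Bidirectional apparent permeability measured in triplicate. Efflux ratio is B→A permeability divided by A→B permeability.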

[7] = Efflux ratio of apparent permeability across basolateral to apical side over apical to basolateral side in MDCK; assay type: ADME, cell-based, Canis lupus familiaris; settings: dog; method in brief: as §2
CD8-positive T cell = assay: Induction of cell proliferation of mouse CD8-positive T cells at 50 uM measured after 48 hrs in presence of alprazolam by flow cytometry analysis relative to control; assay type: functional, cell-based
Method in brief: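 Splenocytes from female BALB/c mice were CFSE-stained (5 μM) and stimulated with soluble anti-CD3 145.2C11 (33 ng/mL) plus alprazolam 100 μM, with test compound at 50 μM, for 48 h. CD4+/CD8+ proliferation was measured by CFSE dilution on flow cytometry, at least six independent experiments.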

[8] = Apparent permeability of compound across basolateral to apical side in MDCK cells; assay type: ADME, cell-based, Canis lupus familiaris; settings: dog; method in brief: as §2

- Ki [1]: 0.56 µM
Structure (SMILES): CC(=O)Nc1cccc(C(=O)N2CCC3(CCNCC3)CC2)c1

- Ki [1]: 0.02 µM
- Kb (Homo sapiens): 0.0069 µM
Structure (SMILES): O=C(Nc1cccc(C(=O)N2CCC3(CCNCC3)CC2)c1)c1cccs1

- IC50 [2]: 1.5 µM
- IC50 ([2]; read-out: pIC50 (converted)): 1.45 µM
Structure (SMILES): Cc1ccc(C(=O)N2CCC3(CCNCC3)CC2)cc1

- pIC50 [3]: 7.152
- Papp A→B [6]: 1.3 ×10⁻⁶ cm/s
- efflux ratio [7]: 11.5
- IC50 [2]: 0.54 µM
- IC50 ([2]; read-out: pIC50 (converted)): 0.537 µM
- Papp B→A [8]: 15 ×10⁻⁶ cm/s
Structure (SMILES): Cc1cccc(C(=O)N2CCC3(CCNCC3)CC2)c1
- Activity [4]: Active
- Activity (CD4+ve Th): 20%
- Activity [5]: 20%
- Activity (CD8-positive T cell): Active

From ChEMBL document CHEMBL5096209, “Structure-Activity Studies of 3,9-Diazaspiro[5.5]undecane-Based γ-Aminobutyric Acid Type A Receptor Antagonists with Immunomodulatory Effect” (J Med Chem, 2021)
